In experiment [1] the test system is GSK3β. Put plainly: In vitro GSK3β kinase assay. Particulars: 2 µM protein. The experiment is classed as biochemical.
Experiment [2] has as its system GSK3β. The class given is binding. Conditions: GST-tagged DISC1 fragments, purified His-tagged GSK3β, in vitro.
The subject of a further experiment is AHPs. As to the kind of experiment: AHP cell proliferation assay. The class given is cell-based. Conditions: 200 ng/ml in culture medium; cell numbers counted for 2 days; n=3. An outline of the steps:
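Adult hippocampal progenitors transduced 2 days with GFP-expressing lentivirus (control, DISC1 shRNA or WT-hDISC1), then FACS-sorted on GFP. 2×10^4 cells seeded per well in medium with recombinant Wnt3a (200 ng/ml) or vehicle. Cells counted each day for 2 days; n=3.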

B1: DISC1 221–355: GST-tagged DISC1 protein fragment spanning 221–355 (protein, UniProt Q9NRI5 221-355, looked up, fragment)
chain: GERGEAEGCPPSREAESHCQSPQEMGAKAASLDGPHEDPRCLSRPFSLLATRVSADLAQAARNSSRPERDMHSLPDMDPGSSSSLDPSLAGCGGDGSSGSGDAHSWDTLLRKWEPVLRDCLLRNRRQMEVISLRL
modifications: GST tag
With B1, the “Inhibition of GSK3β autophosphorylation” value in the experiment with GSK3β [1] was “started to inhibit”.

B2: DISC1 356–595: GST-tagged DISC1 protein fragment spanning residues 356–595 (protein)
chain: LKLQKCQEKVVEDGDYDTAETLRQRLEELEQEKGRLSWALPSQQPALRSFLGYLAAQIQVALHGATQRAGSDDPEAPLEGQLRTTAQDSLPASITRRDWLIREKQRLQKEIEALQARMSALEAKEKRLSQELEEQEVLLRWPGCDLMALVAQMSPGQLQEVSKALGETLTSANQAPFQVEPPETLRSLRERTKSLNLAVRELTAQVCSGEKLCSSLRRRLSDLDTRLPALLEAKMLALSG
modifications: left off: GST, end not stated, kept
On to B2, for which the “Interaction with GSK3β” value in the experiment on GSK3β [2] is listed as “strong interactions”. In addition, in the experiment on GSK3β [1], the “Inhibition of GSK3β autophosphorylation” value is reported as “started to inhibit”.

B3: Wnt3a: recombinant Wnt3a protein (protein, UniProt P56704 19-352, looked up)
Protein Wnt-3a: SYPIWWSLAVGPQYSSLGSQPILCASIPGLVPKQLRFCRNYVEIMPSVAEGIKIGIQECQHQFRGRRWNCTTVHDSLAIFGPVLDKATRESAFVHAIASAGVAFAVTRSCAEGTAAICGCSSRHQGSPGKGWKWGGCSEDIEFGGMVSREFADARENRPDARSAMNRHNNEAGRQAIASHMHLKCKCHGLSGSCEVKTCWWSQPDFRAIGDFLKDKYDSASEMVVEKHRESRGWVETLRPRYTYFKVPTERDLVYYEASPNFCEPNPETGSFGTRDRTCNVSSHGIDGCDLLCCGRGHNARAERRREKCRCVFHWCCYVSCQECTRVYDVHTCK
For B3, the “Proliferation of AHPs” value in the experiment on AHPs is given as “significantly stimulated”.

Source of the values: publication PMC2704382 (Cell, 2009).
